Measurements reported in ChEMBL document CHEMBL1126768, “A mechanism-based inactivation study of neutral endopeptidase 24.11” (J Med Chem, 1993).

B1: Neprilysin (Homo sapiens), P08473 (protein)
chain: MGKSESQMDITDINTPKPKKKQRWTPLEISLSVLVLLLTIIAVTMIALYATYDDGICKSSDCIKSAARLIQNMDATTEPCTDFFKYACGGWLKRNVIPETSSRYGNFDILRDELEVVLKDVLQEPKTEDIVAVQKAKALYRSCINESAIDSRGGEPLLKLLPDIYGWPVATENWEQKYGASWTAEKAIAQLNSKYGKKVLINLFVGTDDKNSVNHVIHIDQPRLGLPSRDYYECTGIYKEACTAYVDFMISVARLIRQEERLPIDENQLALEMNKVMELEKEIANATAKPEDRNDPMLLYNKMTLAQIQNNFSLEINGKPFSWLNFTNEIMSTVNISITNEEDVVVYAPEYLTKLKPILTKYSARDLQNLMSWRFIMDLVSSLSRTYKESRNAFRKALYGTTSETATWRRCANYVNGNMENAVGRLYVEAAFAGESKHVVEDLIAQIREVFIQTLDDLTWMDAETKKRAEEKALAIKERIGYPDDIVSNDNKLNNEYLELNYKEDEYFENIIQNLKFSQSKQLKKLREKVDKDEWISGAAVVNAFYSSGRNQIVFPAGILQPPFFSAQQSNSLNYGGIGMVIGHEITHGFDDNGRNFNKDGDLVDWWTQQSASNFKEQSQCMVYQYGNFSWDLAGGQHLNGINTLGENIADNGGLGQAYRAYQNYIKKNGEEKLLPGLDLNHKQLFFLNFAQVWCGTYRPEYAVNSIKTDVHSPGNFRIIGTLQNSAEFSEAFHCRKNSYMNPEKKCRVW
B2: Angiotensin-converting enzyme (Rattus norvegicus), P47820 (protein)
chain: MGAASGQRGRWPLSPPLLMLSLLLLLLLPPSPAPALDPGLQPGNFSADEAGAQLFADSYNSSAEVVMFQSTAASWAHDTNITEENARLQEEAALINQEFAEVWGKKAKELYESIWQNFTDQKLRRIIGSVQTLGPANLPLTQRLQYNSLLSNMSRIYSTGKVCFPNKTATCWSLDPELTNILASSRNYAKVLFAWEGWHDAVGIPLRPLYQDFTALSNEAYRQDGFSDTGAYWRSWYESPSFEESLEHLYHQVEPLYLNLHAFVRRALHRRYGDKYINLRGPIPAHLLGDMWAQSWENIYDMVVPFPDKPNLDVTSTMVQKGWNATHMFRVAEEFFTSLGLSPMPPEFWAESMLEKPADGREVVCHASAWDFYNRKDFRIKQCTRVTMDQLSTVHHEMGHVQYYLQYKDLHVSLRRGANPGFHEAIGDVLALSVSTPAHLHKIGLLDRVANDIESDINYLLKMALEKIAFLPFGYLVDQWRWGVFSGRTPPSRYNYDWWYLRTKYQGICPPVARNETHFDAGAKFHIPSVTPYIRYFVSFVLQFQFHQALCKEAGHQGPLHQCDIYQSTKAGAKLQQVLQAGCSRPWQEVLKDLVGSDALDASALMEYFQPVSQWLQEQNQRNGEVLGWPEYQWRPPLPDNYPEGIDLETDEAKANRFVEEYDRTAKVLWNEYAEANWHYNTNITIEGSKILLQKNKEVSNHTLKYGTWAKTFDVSNFQNSTIKRIIKKVQNVDRAVLPPNELEEYNQILLDMETTYSVANVCYTNGTCLSLEPDLTNIMATSRKYEELLWVWKSWRDKVGRAILPFFPKYVDFSNKIAKLNGYSDAGDSWRSSYESDDLEQDLEKLYQELQPLYLNLHAYVRRSLHRHYGSEYINLDGPIPAHLLGNMWAQTWSNIYDLVAPFPSAPSIDATEAMIKQGWTPRRIFKEADNFFTSLGLLPVPPEFWNKSMLEKPTDGREVVCHASAWDFYNGKDFRIKQCTSVNMEELVIAHHEMGHIQYFMQYKDLPVTFREGANPGFHEAIGDVLALSVSTPKHLHSLNLLSSEGSGYEHDINFLMKMALDKIAFIPFSYLIDQWRWRVFDGSITKENYNQEWWSLRLKYQGLCPPVPRSQGDFDPGSKFHVPANVPYIRYFISFIIQFQFHEALCRAAGHTGPLYKCDIYQSKEAGKLLADAMKLGYSKQWPEAMKIITGQPNMSASAIMNYFKPLTEWLVTENRRHGETLGWPEYTWTPNTARAEGSLPESSRVNFLGMYLEPQQARVGQWVLLFLGVALLVATVGLAHRLYNIHNHHSLRRPHRGPQFGSEVELRHS

Key:
[1] = substrate: N#CCC(=O)CC(Cc1ccccc1)C(=O)NC(Cc1ccccc1)C(=O)O
[2] = substrate: N#CCC(=O)NC(Cc1ccccc1)C(=O)NC(Cc1ccccc1)C(=O)O; assay: Michaelis-Menten constant determined for Neutral endopeptidase (NEP)
Procedure, shortened: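 Recombinant human NEP from CHO cells (>99% pure), 0.5 μM in 50 mM HEPES pH 7.4 with 10% p-dioxane, incubated at 25 °C with inactivator at 0.5–7.5 μM final. Aliquots diluted 1:100 into DAGNPG assay solution (50 mM Tris pH 7.4, 37 °C), fluorescence read at ex 342/em 562 nm. Pseudo-first-order kobs plotted double-reciprocally against inactivator concentration to give kinact and Km.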

[3] = substrate: N#CCC(=O)NC(Cc1ccccc1)C(=O)NC(Cc1ccccc1)C(=O)O; assay: Michaelis-Menten constant determined for Angiotensin I converting enzyme

| Protein | Km [1] [mM] | Km [2] [mM] | Km [3] [mM] |
| --- | --- | --- | --- |
| B1 | 5.1 | 2.38 | – |
| B2 | – | – | 10.5 |
